Bioassay records (PubChem BioAssay)
RORA inh = inhibitors of human nuclear receptor RORA; inhibition, % at 10 µM; CHO-K1 Gal4-RORA LBD luciferase reporter, luminescence; AID 561; P35398; actives 0.43% (n = 65,000);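 active = inhibition above the mean of all tested compounds plus 3 SD, cut at about 52% in these data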;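 also: 0% = RORA-transfected cells with DMSO and 100% = mock-transfected cells lacking RORA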
Target sequence (P35398 whole entry, looked up, the tested form may be a part): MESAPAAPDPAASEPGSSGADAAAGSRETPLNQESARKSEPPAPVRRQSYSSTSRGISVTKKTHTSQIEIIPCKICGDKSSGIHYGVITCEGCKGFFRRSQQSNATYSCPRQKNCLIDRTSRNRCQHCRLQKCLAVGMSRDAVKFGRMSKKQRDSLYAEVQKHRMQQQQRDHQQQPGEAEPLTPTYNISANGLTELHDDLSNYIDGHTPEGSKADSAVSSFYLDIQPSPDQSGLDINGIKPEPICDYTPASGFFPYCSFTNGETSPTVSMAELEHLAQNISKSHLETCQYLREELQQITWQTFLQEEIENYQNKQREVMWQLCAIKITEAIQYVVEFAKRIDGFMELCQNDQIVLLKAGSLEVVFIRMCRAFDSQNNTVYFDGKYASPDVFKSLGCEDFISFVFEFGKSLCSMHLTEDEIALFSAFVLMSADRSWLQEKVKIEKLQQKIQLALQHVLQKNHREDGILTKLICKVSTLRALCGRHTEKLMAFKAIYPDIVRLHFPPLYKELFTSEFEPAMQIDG
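System: transiently transfected CHO-K1 cells, Gal4-DBD/human RORA-LBD fusion plus 5xGal4-luciferase reporter. Doses: one dose of 10 µM final. Timing: 20 h compound treatment, 37 °C. Measured by: luminescence. Evaluation: % inhibition of basal luciferase versus +RORA/-RORA DMSO controls. Benchmarks: mock-transfected cells as 100%, +RORA DMSO cells as 0%. Replicates: single test per compound.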
* = called active by the depositor. Only a selection was taken, and hits are over-represented in it overall.

SMILES	RORA inh
CC1CCN(c2nc3c(c(=O)n(C)c(=O)n3C)n2Cc2ccccc2)CC1	-14
COc1ccccc1C(=O)Nc1c2c(nn1-c1cccc(C)c1C)CS(=O)(=O)C2	20
CC1(C)Cc2c(sc3nc4n(c(=N)c23)CCC4)CO1	12
O=C(c1ccc(Cl)cc1)N1CCCCC(Sc2nnc(-c3ccc4c(c3)OCO4)o2)C1=O (stereo not given)	76*
C/C(N)=C(/C#N)C(=O)COC(=O)c1cc(C)n(-c2ccc(F)cc2)c1C	-67
O=C(CCN1c2ccccc2Sc2ccccc21)OCC(=O)N1CCN(C(=O)c2ccco2)CC1	6
O=C(Cc1cn2ccsc2n1)NCCc1ccc(F)cc1	-14
C=CCn1c(C#N)c(N)sc1=N	6
COc1cc(NC(=O)CSc2nc(C)cs2)cc(OC)c1	6
O=C(O)c1cccc(COc2ccccc2Cl)c1	92*
O=C1c2ccccc2C(=O)C1c1ccc2ccccc2n1	70*
CCN1C=CC(=C2C(=O)c3ccccc3C2=O)C=C1	67*
Cc1cccc(N2CC(C(=O)Nc3ccc4c(c3)OCO4)CC2=O)c1C (stereo not given)	26
O=C(Nc1nc2cc3c(cc2s1)OCO3)C1=COCCO1	68*
O=C(Cn1cnc2c(oc3ccccc32)c1=O)N1CCN(c2ccccc2)CC1	-9
CCC(C)NC(=O)c1cc(-c2ccc(OC)cc2)on1 (stereo not given)	-60
Cc1cccc2c1NC(C)CC2C (stereo not given)	9
COc1ccc(Nc2nccc3c2nnn3C)cc1	-53
O=C(Nc1ncnc2c1ncn2C1OC(COC(=O)c2ccccc2)C(F)C1O)c1ccccc1 (stereo not given)	8
CCN(C(=O)c1ccc(C(C)(C)C)cc1)c1nnc(Cn2nnc3ccccc32)s1	66*
COCCn1c(SCC(=O)c2cccc(OC)c2)nnc1-c1ccco1	-1
CN(C)c1ccc(NC(=S)c2ccccn2)cc1	84*
Cc1ccc(-c2nc(-c3ccccn3)no2)cc1Cl	81*
Cc1cccc(NC(=O)c2cc3ccccc3c(=O)o2)n1	-57
NC(=O)C1CCN(C(=O)CSCc2ccccc2Cl)CC1	-16
SMILES	RORA inh
Cc1ccc(-c2nc(CS(=O)CC(=O)NCc3ccccc3)c(C)o2)cc1 (stereo not given)	-13
O=C(Nc1nc(-c2nc3ccccc3s2)cs1)C1CC1	-51
c1ccc(Cn2c(-c3ccco3)nc3nc4ccccc4nc32)cc1	-75
N#Cc1cn(CC(=O)O)c2ccccc12	6
CSCCC(CO)NC(=O)OCc1ccccc1 (stereo not given)	16
c1ccc(CCc2nc(-c3ccccn3)no2)cc1	-54
Cc1cc(NC(=O)C2CCN(S(=O)(=O)Cc3ccccc3)CC2)ccc1-n1cnnn1	0
CCC(C)(C)n1nnnc1C(c1ccc(N(C)C)cc1)N1CCN(C2CCCCC2)CC1 (stereo not given)	-14
O=C(CSc1nnnn1-c1ccccc1)Nc1nsc(-c2ccc(Cl)cc2)n1	71*
Cc1ccc(-c2nc3nc4ccccc4nc3n2Cc2ccco2)cc1	68*
Cc1csc(SCC(=O)c2cc(C)n(Cc3cccs3)c2C)n1	77*
O=C1C(=O)N(CCCN2CCOCC2)C(c2ccccn2)/C1=C(\O)c1ccc2c(c1)OCCO2 (stereo not given)	-9
O=C(O)c1cccc(S(=O)(=O)N2CCSCC2)c1	3
Cc1cc(C)n(Cc2ccc(C(=O)NCCC3=CCCCC3)o2)n1	8
Brc1cccc(C2CC(c3ccccc3)n3nnnc3N2)c1 (stereo not given)	-5
C=C(C)Cn1c(N2CC(C)CC(C)C2)nc2c1c(=O)[nH]c(=O)n2C (stereo not given)	8
CCOC(=O)Nc1ccc2c(c1)N(C(=O)N1CCN(C)CC1)c1ccccc1S2	-9
CCOC(=O)c1cnn2c(C)cc(-c3ccccc3)nc12	-43
CCCCn1c(SCC(=O)Nc2cc(NC(=O)c3ccco3)ccc2C)nc2ccccc2c1=O	12
CN1C=CC(=C2C(=O)c3ccccc3C2=O)C=C1	-52
CCOc1cccc(-c2nnc3n2N=C(c2cc(OC)ccc2OC)CS3)c1	-61
CN(C)c1ccc(-c2ccccc2)nn1	-56
CCN(CC)CCCN1C(=O)C(O)=C(C(=O)c2sc(C)nc2C)C1c1ccco1 (stereo not given)	0
c1ccc2c(c1)Cc1cc(CN3CCOCC3)ccc1-2	-68
O=C(NCCC1=CCCCC1)N[C@@H](Cc1ccccc1)C(=O)O	-3
SMILES	RORA inh
Cc1ccc(S(=O)(=O)N2CCC(C(=O)N3CCC(C(=O)NCc4cccnc4)CC3)CC2)cc1	10
COc1ccc(C2(C(=O)NCC3CCCO3)CCOCC2)cc1 (stereo not given)	1
Cc1csc(SCc2ccccc2C(=O)O)n1	-13
COc1ccc2nc(NC(=O)c3cccc(OCc4c(C)noc4C)c3)sc2c1	-86
CCOc1ccc(-c2nc(CSCC(=O)NCCN3CCOCC3)c(C)o2)cc1	71*
O=C(CSc1nnc(COc2ccc(F)cc2)o1)N1c2ccccc2CCc2ccccc21	-18
CC12CN3CC(C)(CN(C1)C3c1ccc(Br)cc1)C2 (stereo not given)	29
O=C1CN(C(=O)OCc2ccccc2)c2ccccc2N1	-51
Cc1cc(C(=O)COC(=O)c2ccc3c(c2)OCO3)c(C)n1Cc1cccs1	27
COc1ccc(C)cc1S(=O)(=O)N1CCN(c2cccc(C(F)(F)F)c2)CC1	10
CCOC(=O)N1CCN(C(=O)c2cc(-c3ccc(OCC)cc3)nc3ccccc23)CC1	-136
Cc1onc(-c2ccccc2Cl)c1C(=O)NCCN1Cc2ccccc2C1=O	-2
CC1CCCCC1NS(=O)(=O)c1ccc(S(=O)(=O)NCc2ccncc2)cc1 (stereo not given)	69*
O=C(CSc1nnnn1C1CC2CCC1C2)Nc1ccnc2ccccc12 (stereo not given)	85*
Cc1ccnc(N2CCN(c3c4c(c(C#N)c5nc6ccccc6n35)CCC4)CC2)c1	14
Cc1nnc(SCC(=O)N2CCc3ccccc32)s1	-21
CCOc1ccc(CCN2C(=O)CCC2(C)C(=O)NC(C)CC)cc1OCC (stereo not given)	2
COc1ccc(S(=O)(=O)N(C)CC(=O)N2CCC(C)CC2)cc1Cl	15
c1c2c(cc3sc(N4CCOCC4)nc13)OCCO2	69*
Cc1ccc(C)c(-n2c(Cc3cc(=O)[nH]c(=O)[nH]3)nnc2SCC(=O)NCC2CCCO2)c1 (stereo not given)	-2
Clc1cc(Cl)c(OCc2nc(-c3ccccn3)no2)cc1Cl	-52
N#CNC1=NCN(Cc2ccccc2)CN1	8
c1ccc(Oc2ccc(-n3cnnn3)cc2)cc1	5
Cn1cnnc1SCC(=O)Nc1ccccc1C(=O)NC1CCCC1	-4
Cc1nc(N2CCC3(CC2)OCCO3)c2nnn(Cc3ccccc3F)c2n1	-2
SMILES	RORA inh
Cc1ccc(NCc2nnc(SCC(=O)N3CCCc4ccccc43)o2)c(C)c1	7
COc1ccc(-n2c(SCCC(=O)O)nnc2-c2ccncc2)cc1	7
COc1cc2c(cc1OC)CN(C(=O)CSc1nc(N)c(C#N)cc1C#N)CC2	-5
Cc1c(C(=O)O)[nH]c2c1C(=O)CC(c1ccc(Cl)cc1)C2 (stereo not given)	-9
N#CC1C(=O)NC(N2CCN(c3ccccc3)CC2)=NC12CCCCC2 (stereo not given)	-9
CC(=O)Nc1nc2cc3c(cc2s1)OCO3	-72
O=C(OCc1nc2ccccc2s1)c1cccs1	-53
COC(=O)c1ccc(NC(=O)C2CCCN(S(=O)(=O)c3cnc[nH]3)C2)cc1 (stereo not given)	6
Cc1cccc(-c2noc(Cc3ccc(Cl)cc3)n2)c1	-12
Cc1cc(C)n(-c2ccc3cccc(NS(C)(=O)=O)c3n2)n1	67*
